ChEMBL document CHEMBL1147186, “Dibenzothiazoles as novel amyloid-imaging agents” (Bioorg Med Chem, 2007)

Key:
[1] = molecular target: Amyloid-beta precursor protein (Homo sapiens, UniProt P05067); assay: Displacement of [3H]PIB from beta amyloid in brain homogenate from Alzheimer's patient; type: tissue-based
Outline: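 Competition binding against [3H]PIB (0.05 nM final) in postmortem AD gray-matter homogenate prepared in PBS pH 7.4. Inhibitors at 10^-5 to 10^-12 mol/L (PBS, under 1% DMSO), incubated 37 °C for 1 h. Bound radioligand was collected by GF/B vacuum filtration, washed three times with PBS and scintillation-counted. Nonspecific binding was defined with 10 µM PIB. Ki was obtained by nonlinear regression.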

[2] = Partition coefficient, log P of the compound; type: physicochemical; settings: octanol/water
Outline: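 Shake-flask logP using the [125I] radioligand (RCP >98%) in n-octanol and 0.1 M phosphate buffer pH 7.4. Mixture vortexed 3 min at room temperature and centrifuged 3500 rpm for 5 min. Both phases were weighed and counted; logP is log of the cpm/g octanol to cpm/g buffer ratio. The octanol phase was repartitioned until values were consistent; done in triplicate.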

Brain [3] = assay: Biodistribution in Swiss-Webster mouse brain at 0.185 MBq, iv after 2 mins; type: ADME, organism-based; settings: in vivo
Outline: (§1)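 Radioiodinated tracer in saline/ethylene glycol/ethanol/HCl vehicle, single tail-vein injection under anesthesia into 2-month-old Swiss-Webster mice (n = 3 per time point). Animals killed by heart puncture at 2, 30 and 60 min; brain removed, weighed and gamma-counted. Uptake expressed as % injected dose per gram.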

Brain [4] = assay: Biodistribution in Swiss-Webster mouse brain at 0.185 MBq, iv after 30 mins; type: ADME, organism-based; settings: in vivo, 0.5 h; outline: as §1
Brain [5] = assay: Biodistribution in Swiss-Webster mouse brain at 0.185 MBq, iv after 60 mins; type: ADME, organism-based; settings: in vivo, 1 h; outline: as §1

Chain of Amyloid-beta precursor protein (P05067 whole entry): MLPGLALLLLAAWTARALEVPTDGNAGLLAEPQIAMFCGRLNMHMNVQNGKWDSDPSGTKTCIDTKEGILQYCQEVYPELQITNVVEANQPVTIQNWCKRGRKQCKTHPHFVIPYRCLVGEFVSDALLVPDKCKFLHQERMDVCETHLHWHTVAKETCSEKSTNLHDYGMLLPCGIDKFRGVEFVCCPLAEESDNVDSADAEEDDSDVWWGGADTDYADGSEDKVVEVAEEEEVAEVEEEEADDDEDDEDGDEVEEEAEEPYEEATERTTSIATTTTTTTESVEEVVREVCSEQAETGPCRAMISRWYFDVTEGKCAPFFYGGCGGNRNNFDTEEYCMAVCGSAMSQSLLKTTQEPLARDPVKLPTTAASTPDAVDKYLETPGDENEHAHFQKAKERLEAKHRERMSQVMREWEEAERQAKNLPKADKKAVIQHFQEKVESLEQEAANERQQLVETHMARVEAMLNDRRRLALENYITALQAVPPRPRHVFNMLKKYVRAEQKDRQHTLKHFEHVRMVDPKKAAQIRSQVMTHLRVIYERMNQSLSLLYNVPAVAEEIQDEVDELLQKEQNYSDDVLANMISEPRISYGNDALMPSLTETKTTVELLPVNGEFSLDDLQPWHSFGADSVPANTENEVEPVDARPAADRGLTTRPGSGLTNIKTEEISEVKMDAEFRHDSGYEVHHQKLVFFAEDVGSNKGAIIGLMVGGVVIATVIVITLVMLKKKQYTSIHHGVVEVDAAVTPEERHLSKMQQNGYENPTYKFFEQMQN

**Q.** Which Ki [1] does the source give for `Nc1ccc(-c2nc3ccc(-c4nc5ccc(F)cc5s4)cc3s2)cc1` here?
**A.** 0.036 µM

**Q.** Which Ki [1] does the source give for `CNc1ccc(-c2nc3ccc(-c4nc5ccc(Cl)cc5s4)cc3s2)cc1` here?
**A.** 0.0068 µM

**Q.** With `CN(C)c1ccc(-c2nc3ccc(-c4nc5ccc(F)cc5s4)cc3s2)cc1` as the compound, how does the Ki [1] read?
**A.** 0.023 µM

**Q.** Which results are given for `Nc1ccc(-c2nc3ccc(-c4nc5ccccc5s4)cc3s2)cc1I`?
**A.** Ki [1]: 0.021 µM; logP [2]: 2.7

**Q.** With `Nc1ccc(-c2nc3ccc(-c4nc5ccccc5s4)cc3s2)cc1[125I]` as the compound, how does the logP [2] read?
**A.** 2.7

**Q.** What about the Drug uptake (Brain [3]) of the same compound?
**A.** 3.71 % ID/g

**Q.** What about the Drug uptake (Brain [4]) of the same compound?
**A.** 0.78 % ID/g

**Q.** And the Drug uptake (Brain [5])?
**A.** 0.43 % ID/g

**Q.** For `Nc1ccc(-c2nc3ccc(-c4nc5ccccc5s4)cc3s2)cc1`, which Ki [1] is on record?
**A.** 0.025 µM

**Q.** Which Ki [1] does the source give for `Nc1ccc(-c2nc3ccc(-c4nc5ccc(Cl)cc5s4)cc3s2)cc1` here?
**A.** 0.034 µM

**Q.** With `CNc1ccc(-c2nc3ccc(-c4nc5ccccc5s4)cc3s2)cc1` as the compound, how does the Ki [1] read?
**A.** 0.022 µM

**Q.** For `CNc1ccc(-c2nc3ccc(-c4nc5ccc(F)cc5s4)cc3s2)cc1`, which Ki [1] is on record?
**A.** 0.027 µM

**Q.** For `COc1ccc2nc(-c3ccc4nc(-c5ccc(N)cc5)sc4c3)sc2c1`, which Ki [1] is on record?
**A.** 0.025 µM
